Most compounds without a hit are left out; they make up all but 2.2% or so of the library.
TCR CD3 inh = inhibitors of human TCR-CD3 interaction, primary screen, biochemical, fluorescence, TAMRA-labeled TCR probe; T-cell receptor (TCR); inhibition, % at 9.4 µM; 360,000 tested, 0.37% active; in the data active means inhibition above about 19%;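 further: recombinant mutant TCR 2C K166C tagged with TAMRA read by polarization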
mABHD4 FP = ABHD4 inhibitors, primary screen, biochemical, fluorescence polarization, mouse | inhibition, % at 8.92 µM | (Lyso)-N-acylphosphatidylethanolamine lipase (Mus musculus), Q8VD66 | AID 720543, 2013 | 370,000 tested, 0.54% active | purified mABHD4, FP-Rh probe fluorescence polarization;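 active means inhibition exceeding the mean over every tested compound plus 3 SD, cut at about 30% in these data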
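Assay system: Wild-type mouse ABHD4 protein | Medium: HEPES pH 7.0 buffer, 150 mM NaCl, 0.01% Pluronic F-127 | Incubation: Enzyme–compound pre-incubation 45 min, then probe 60 min, both 25 °C | Technique: Fluorescence polarization with parallel and perpendicular emission, 525/598 nm | Evaluation: % inhibition of FP-Rh probe binding versus controls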
TDP2 inh = human TDP2 enzyme inhibitors, primary screen, biochemical, epi absorbance, recombinant enzyme; T5PNP hydrolysis, p-nitrophenol absorbance 415 nm; inhibition, % at 12.8 µM; 370,000 tested, 0.34% active; AID 720702, 2013;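 active means inhibition above the mean of all tested compounds plus 3 SD, set per campaign, cut at about 25% in these data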
Target sequence (O95551 whole entry, looked up): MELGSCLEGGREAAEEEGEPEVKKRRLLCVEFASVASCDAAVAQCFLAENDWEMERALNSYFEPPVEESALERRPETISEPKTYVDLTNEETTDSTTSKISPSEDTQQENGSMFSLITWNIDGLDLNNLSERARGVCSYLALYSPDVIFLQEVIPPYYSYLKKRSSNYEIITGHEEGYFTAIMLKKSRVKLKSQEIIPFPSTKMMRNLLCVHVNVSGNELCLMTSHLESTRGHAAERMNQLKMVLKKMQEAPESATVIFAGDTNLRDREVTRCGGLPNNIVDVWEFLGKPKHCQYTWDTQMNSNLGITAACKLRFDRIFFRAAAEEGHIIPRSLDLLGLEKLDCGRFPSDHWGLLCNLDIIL
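System – recombinant human TDP2 · Amount – 120 nM TDP2 per well · Buffer or medium – Mg2+-containing Tris-HCl buffer, pH 7.5 · Reagent – T5PNP substrate, 5 mM · Dosing – 12.8 µM single point, 1% DMSO · Incubation – 2 h at 37 °C · Measured by – epi absorbance · Read-out basis – percent inhibition · Benchmarks – high control without enzyme, low control DMSO plus TDP2 · Repeats – singlicate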
SIAE inh = human SIAE inhibitors, primary screen, biochemical, fluorescence polarization, FP-Rh probe, 1536-well HTS; Sialate O-acetylesterase (Homo sapiens), Q9HAT2; 370,000 tested, 0.69% active; inhibition, % at 9.66 µM; SIAE FP-Rh probe binding; AID 1053197, 2014;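 active means inhibition above a cutoff: mean of compounds within the control limits plus 3 SD of those, cut at about 17% in these data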
LEDGF integ inh = blockers of LEDGF/p75-dependent integrase strand transfer – biochemical, TR-FRET, high throughput, primary screen; HIV-1 integrase (with human LEDGF/p75); TR-FRET IN-LEDGF/p75 DNA integration, Eu/Cy5; inhibition, % at 3.7 µM; 370,000 tested, 0.64% active;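 active means inhibition above the screen-wide mean plus 3 SD, cut at about 13% in these data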;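 further: signal is the Cy5 over europium emission ratio at 671 and 618 nm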
HTRA1 inh = HTRA1 serine protease inhibitors, primary screen, biochemical, fluorescence polarization, HTS; Q92743; recombinant HTRA1, FP-rhodamine activity-based probe; inhibition, % at 5.96 µM; 340,000 tested, 0.5% active; AID 504803, 2011; in the data active means inhibition above about 36%
IN multimer up = HIV-1 IN multimer formation enhancers, counter-screen for LEDGF/p75 integration inhibitor project, biochemical, TR-FRET; activation, % at 7.7 µM; shares compounds with LEDGF integ inh; 2,000 tested, 17% active; TR-FRET HIV-1 integrase multimerization; in the data active means activation above about 8.9%
TRFRET interf = TR-FRET optical interference artefacts, confirmation, artefact control for LEDGF/p75-dependent integration inhibitor project, biochemical, HIV-1 IN multimerization; shares compounds with LEDGF integ inh; TR-FRET optical interference counterscreen; inhibition, % at 7.7 µM; 2,000 tested, under 10 active;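 active means inhibition above the mean over all tested compounds plus 3 SD, which no compound reached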
LEDGF integ conf = inhibitors of HIV-1 IN-LEDGF/p75 DNA integration, confirmation, biochemical, TR-FRET. 2,000 tested, 36% active. shares compounds with LEDGF integ inh. TR-FRET LEDGF/p75-dependent HIV-1 integration. AID 1053136, 2014. inhibition, % at 3.7 µM; in the data active means inhibition above about 14%
Hits are given with their value; i = inactive; nt = no result given; ! = repeats disagree.

SMILES	TCR CD3 inh	mABHD4 FP	TDP2 inh	SIAE inh	LEDGF integ inh	HTRA1 inh	IN multimer up	TRFRET interf	LEDGF integ conf
CCn1c(=O)c(C(=O)CN2CCN(Cc3ccc4c(c3)OCO4)CC2)c(N)n(Cc2ccccc2)c1=O	i	i	i	i	i	i	nt	nt	nt
C[C@@H]1O[C@@H](Oc2c(-c3ccc(O)c(O)c3)oc3cc(O)cc(O)c3c2=O)[C@H](O)[C@H](O)[C@H]1O	i	i	i	i	21!	i	16	i	58
N#CCSc1ccccc1NC(=O)COc1ccc(-c2nnco2)cc1	i	i	i	i	14	i	i	i	i
Nc1c(O)cccc1C(=O)O	i	i	i	i	38	i	i	i	21
O=C(CSc1nnc(CNC(=O)c2cccc(C(F)(F)F)c2)o1)NCC1CCCO1 (configuration not stated)	i	i	i	i	i	i	nt	nt	nt
CC(=O)N(C)c1ccc(N=Cc2cc3c(cc2[N+](=O)[O-])OCO3)cc1	i	i	37	i	43	i	i	i	51
Brc1cnc2nc(SC/C=C/c3ccccc3)[nH]c2c1	i	i	i	i	37	i	i	i	i
Cc1cnc(C)c(N(C)NC(=S)Nc2ccccc2)n1	i	i	i	i	16	i	i	i	i
Cc1ccc(Cl)cc1-c1ccc(C=Nc2ccc(N3CCOCC3)cc2)o1	i	i	i	i	28	i	i	i	i
CCn1c(COc2ccccc2)nnc1SCC(=O)Nc1ccc(S(=O)(=O)Nc2cc(C)nc(C)n2)cc1	nt	i	i	i	i	nt	nt	nt	nt
CCC(NC(=O)c1ccc2c(ccn2Cc2cccc(-c3ccccc3C(=O)O)c2)c1)c1ccccc1 (configuration not stated)	nt	i	i	i	i	nt	nt	nt	nt
Cc1nn(-c2cc(C(F)(F)F)ccc2Cl)c2nc(C(F)(F)F)[nH]c(=O)c12	i	i	i	i	83	i	i	i	i
CN(C)CCNC(=O)c1cccc(-c2cccc3nncn23)c1	i	i	i	i	55	nt	i	i	i
O=C(NCc1ccco1)c1ccc(S(=O)(=O)N2CCOCC2)cc1	i	i	i	i	14	i	i	i	20
COc1ccccc1Cc1c(-c2ccco2)nc2cc(C)c(Br)c(C)n12	i	i	i	i	14	nt	i	i	21
C[C@@H]1O[C@@H](Oc2c(-c3cc(O)c(O)c(O)c3)oc3cc(O)cc(O)c3c2=O)[C@H](O)[C@H](O)[C@H]1O	i	i	i	i	55	i	53	i	63
O=C(NCc1ccccc1)c1cc(-c2ccco2)on1	i	i	i	i	16	i	i	i	i
Clc1ccc2nc(-c3ccccc3)c(Cc3ccccc3)n2c1	i	i	i	i	27	i	i	i	i
O=C1CSC(c2cccs2)N1c1nncs1 (configuration not stated)	i	i	i	i	i	nt	nt	nt	nt
Cc1cccc(NC(=S)NC2CC3CCCC(C2)N3Cc2ccco2)c1 (configuration not stated)	i	i	i	i	i	i	nt	nt	nt
Cn1c(=O)c(NC2CCCCC2)c2c3c(cccc31)C(=O)c1ccccc1-2	i	i	i	i	i	i	nt	nt	nt
CCOC(=O)C1=C(C)NC(=O)CC1c1cc2c(cc1[N+](=O)[O-])OCO2 (configuration not stated)	i	i	i	i	22	i	i	i	i
Cc1ccc(Cc2c(-c3ccccc3)nc3c(Cl)cc(C(F)(F)F)cn23)cc1	i	i	i	i	20	nt	i	i	i
O=C(NCc1ccccc1)c1cc(C2CCCN(S(=O)(=O)c3cccc4cccnc34)C2)on1 (configuration not stated)	i	i	i	i	i	nt	nt	nt	nt
Oc1ccc(/C=N/N2CCOCC2)c(O)c1O	i	i	i	i	52	i	i	i	18
SMILES	TCR CD3 inh	mABHD4 FP	TDP2 inh	SIAE inh	LEDGF integ inh	HTRA1 inh	IN multimer up	TRFRET interf	LEDGF integ conf
O=C(/C=C/c1ccc(F)cc1)NC(=S)Nc1ccccc1O	i	i	i	i	i	i	nt	nt	nt
COC(=O)c1ccc(NC(=O)CN2C(=O)NC3(CCC(C)CC3)C2=O)cc1 (configuration not stated)	i	i	i	i	i	i	nt	nt	nt
O=C(CSc1ncccn1)NC(=O)NC1CCCC1	i	i	i	i	i	i	nt	nt	nt
CC(=O)NNC(=O)c1sc(=S)n(C)c1C	i	i	i	i	22	i	i	i	i
O=C(CCc1c[nH]c2ccccc12)Nc1ccc(Nc2cccnc2)cc1	i	i	i	i	i	nt	nt	nt	nt
CCCNC(=O)c1cc(C2CCCN(S(=O)(=O)c3cccc4cccnc34)C2)on1 (configuration not stated)	i	i	i	i	37	nt	i	i	i
CCc1ccc(O)c(-c2cc(C(=O)Nc3cccnc3)[nH]n2)c1	i	i	i	i	15	i	i	i	i
COCCNC(=O)CCc1nnc2ccc(N3CCC(C)CC3)nn12	i	i	i	i	i	i	nt	nt	nt
COc1ccccc1[N+](=O)[O-]	i	i	i	i	i	i	nt	nt	nt
Cc1nn(C)c(-c2n[nH]c(=S)n2Cc2ccco2)c1Cl	i	i	i	i	20	i	i	i	i

Screening results: PubChem BioAssay, The Scripps Research Institute Molecular Screening Center
